Assay [1] relates to Mycobacterium tuberculosis. Description: Antimycobacterial activity against isoniazid-resistant Mycobacterium tuberculosis after 3 to 28 days by twofold dilution method. The assay is classed as functional. A digest of the protocol:
(§1)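 Twofold agar dilution in Middlebrook 7H11 with 10% OADC; plates held at 37 °C for 3 or 28 days. MIC is the lowest concentration giving complete inhibition of visible mycobacterial growth. Rifampin, streptomycin and BM521 served as references.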

The test system of assay [2] is Mycobacterium tuberculosis. Description: Antimycobacterial activity against rifampin-resistant Mycobacterium tuberculosis after 3 to 28 days by twofold dilution method. The assay is classed as functional. A digest of the protocol:
as §1

Values after ≈ are worked out from the molar mass of the structure shown. Bounds are passed on as bounds.

As for `CSc1ccc(-c2cc(CN3CCSCC3)c(C)n2-c2ccc(F)cc2)cc1`, the minimal inhibitory concentration (MIC) is greater than 16 µg/mL in assay [1] and 0.25 µg/mL (≈ 0.606 µM) in assay [2].
For `Cc1ccc(-c2cc(CN3CCSCC3)c(C)n2-c2ccc(F)cc2)cc1` the same measures were 32 µg/mL (≈ 84.1 µM) and 0.5 µg/mL (≈ 1.31 µM).
On to `CO[C@H]1/C=C/O[C@@]2(C)Oc3c(C)c(O)c4c(O)c(c(/C=N/N5CCN(C)CC5)c(O)c4c3C2=O)NC(=O)/C(C)=C\C=C\[C@H](C)[C@H](O)[C@@H](C)[C@@H](O)[C@@H](C)[C@H](OC(C)=O)[C@@H]1C` [RIFAMPIN], for which the MIC in assay [1] was 0.8 µg/mL (≈ 0.972 µM); in assay [2] it was greater than 64 µg/mL.
Taken in the same sequence, the figures for `CN[C@@H]1[C@H](O[C@H]2[C@H](O[C@H]3[C@H](O)[C@@H](O)[C@H](N=C(N)N)[C@@H](O)[C@@H]3N=C(N)N)O[C@@H](C)[C@]2(O)C=O)O[C@@H](CO)[C@H](O)[C@H]1O` [STREPTOMYCIN] were 0.5 µg/mL (≈ 0.86 µM) and 0.5 µg/mL (≈ 0.86 µM).

The values are drawn from ChEMBL document CHEMBL1275336, “Identification of a novel pyrrole derivative endowed with antimycobacterial activity and protection index comparable to that of the current antitubercular drugs streptomycin and rifampin” (Bioorg Med Chem, 2010).
